# Reference: ChEMBL document CHEMBL4229344 (Eur J Med Chem, 2018)
# Active and inactive are the calls of the source. The rule behind the calls is not given here.
# Assays:
# [1] = target: Tyrosine-protein kinase Fyn (Homo sapiens) (UniProt P06241); assay: Binding affinity to wild-type human partial length FYN (T243 to L534 residues) expressed in bacterial expression system assessed as residual binding level at 1 uM by Kinomescan method relative to control
# In short: (§1)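 Kinome-wide competition binding screen against a panel of 468 purified kinases/mutants, with the test compound at a single concentration of 1 μM. Read-out is the relative binding activity of each kinase in the presence of compound.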
# [2] = target: Serine/threonine-protein kinase Chk2 (Homo sapiens) (UniProt O96017); assay: Binding affinity to wild-type human partial length CHEK2 (S253 to E574 residues) expressed in bacterial expression system assessed as residual binding level at 1 uM by Kinomescan method relative to control
# [3] = target: Serine/threonine-protein kinase N2 (Homo sapiens) (UniProt Q16513); assay: Binding affinity to wild-type human partial length PKN2 (E634 to C984 residues) expressed in bacterial expression system assessed as residual binding level at 1 uM by Kinomescan method relative to control
# [4] = target: Hepatocyte growth factor receptor (Homo sapiens) (UniProt P08581); assay: Binding affinity to wild-type human partial length MET (D1010 to S1367 residues) expressed in bacterial expression system assessed as residual binding level at 1 uM by Kinomescan method relative to control
# [5] = target: Cyclin-dependent kinase 2 homolog (Plasmodium falciparum (isolate 3D7)) (UniProt P61075); assay: Binding affinity to wild-type Plasmodium falciparum 3D7 full length PK5 (M1 to N288 residues) expressed in mammalian expression system assessed as residual binding level at 1 uM by Kinomescan method relative to control
# In short: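 Single-concentration (1 μM) competition-binding screen run by KINOMEscan against a panel of 468 purified kinases and mutants. The read-out is the relative binding activity of the test compound to each kinase.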
# [6] = target: Dual specificity mitogen-activated protein kinase kinase 3 (Homo sapiens) (UniProt P46734); assay: Binding affinity to wild-type human full length MEK3 (M1 to S318 residues) expressed in mammalian expression system assessed as residual binding level at 1 uM by Kinomescan method relative to control
# In short: (§2)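 Single-concentration KINOMEscan (DiscoverX) binding screen at 1 μM against a panel of 468 purified kinases and mutants. The read-out is binding relative to control.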
# [7] = target: Mitogen-activated protein kinase 14 (Homo sapiens) (UniProt Q16539); assay: Binding affinity to wild-type human full length p38-alpha (M1 to S360 residues) expressed in bacterial expression system assessed as residual binding level at 1 uM by Kinomescan method relative to control; in short: as §2
# [8] = target: Mitogen-activated protein kinase kinase kinase 6 (Homo sapiens) (UniProt O95382); assay: Binding affinity to wild-type human partial length ASK2 (M278 to R972 residues) expressed in mammalian expression system assessed as residual binding level at 1 uM by Kinomescan method relative to control; in short: as §2
# EOL1 = assay: Induction of apoptosis in human EOL-1 cells assessed as cleaved caspase3 expression level at 3 to 100 nM after 24 hrs by Western blot analysis; assay type: functional, cell-based
# In short: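 Cells exposed to compound or DMSO for the stated periods, then lysed and immunoblotted for PARP and caspase-3 cleavage, with β-actin as loading control. NCI-H1703 stimulation used PDGF AA at 100 ng/mL.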
# [9] = target: Ephrin type-B receptor 6 (Homo sapiens) (UniProt O15197); assay: Binding affinity to wild-type human partial length EPHB6 (Q634 to P948 residues) expressed in mammalian expression system assessed as residual binding level at 1 uM by Kinomescan method relative to control
# [10] = Apparent clearance in Sprague-Dawley rat at 10 mg/kg, po; assay type: ADME, organism-based; conditions: in vivo, read-out: CL(app) (converted)
# [11] = target: Casein kinase I isoform gamma-1 (Homo sapiens) (UniProt Q9HCP0); assay: Binding affinity to wild-type human partial length CSNK1G1 (T15 to S353 residues) expressed in bacterial expression system assessed as residual binding level at 1 uM by Kinomescan method relative to control
# [12] = target: SRSF protein kinase 1 (Homo sapiens) (UniProt Q96SB4); assay: Binding affinity to wild-type human full length SRPK1 (M1 to S655 residues) expressed in bacterial expression system assessed as residual binding level at 1 uM by Kinomescan method relative to control
# In short: (§3)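 KINOMEscan competition binding against 468 purified kinases/mutants, test compound at 1 µM; residual binding relative to control.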
# [13] = target: Phosphatidylinositol 4,5-bisphosphate 3-kinase catalytic subunit beta isoform (Homo sapiens) (UniProt P42338); assay: Binding affinity to wild-type human partial length PIK3CB (P118 to S1070 residues) expressed in mammalian expression system assessed as residual binding level at 1 uM by Kinomescan method relative to control
# [14] = target: Serine/threonine-protein kinase 32C (Homo sapiens) (UniProt Q86UX6); assay: Binding affinity to wild-type human partial length YANK3 (M68 to G486 residues) expressed in bacterial expression system assessed as residual binding level at 1 uM by Kinomescan method relative to control
# [15] = target: Tyrosine-protein kinase SYK (Homo sapiens) (UniProt P43405); assay: Binding affinity to wild-type human partial length SYK (D354 to N635 residues) expressed in bacterial expression system assessed as residual binding level at 1 uM by Kinomescan method relative to control
# NCI-H1703 = assay: Cell cycle arrest in human NCI-H1703 cells assessed as accumulation at G0/G1 phase after 72 hrs by propidium iodide/RNase staining-based flow cytometric analysis; assay type: functional
# In short: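 Cells treated with compound or DMSO for the stated periods, fixed overnight in 70% cold ethanol at −20 °C, stained with PI/RNase buffer, then analysed by flow cytometry for cell-cycle distribution. For NCI-H1703 stimulation, PDGF AA was used at 100 ng/mL.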
# [16] = target: Maternal embryonic leucine zipper kinase (Homo sapiens) (UniProt Q14680); assay: Binding affinity to wild-type human full length MELK (M1 to V651 residues) expressed in bacterial expression system assessed as residual binding level at 1 uM by Kinomescan method relative to control; in short: as §3
# [17] = target: SRSF protein kinase 3 (Homo sapiens) (UniProt Q9UPE1); assay: Binding affinity to wild-type human partial length SRPK3 (P41 to P567 residues) expressed in bacterial expression system assessed as residual binding level at 1 uM by Kinomescan method relative to control
# [18] = target: Serine/threonine-protein kinase MAK (Homo sapiens) (UniProt P20794); assay: Binding affinity to wild-type human partial length MAK (M1 to P314 residues) expressed in bacterial expression system assessed as residual binding level at 1 uM by Kinomescan method relative to control; in short: as §1
# [19] = target: Platelet-derived growth factor receptor alpha (Homo sapiens, UniProt P16234); assay: Inhibition of PDGFRalpha autophosphorylation at Y849 residue in human EOL-1 cells up to 300 nM after 2 hrs by Western blot analysis; assay type: cell-based
# [20] = target: Mitogen-activated protein kinase kinase kinase kinase 3 (Homo sapiens) (UniProt Q8IVH8); assay: Binding affinity to wild-type human partial length MAP4K3 (M1 to D301 residues) expressed in bacterial expression system assessed as residual binding level at 1 uM by Kinomescan method relative to control
# Sequence of Hepatocyte growth factor receptor (Homo sapiens) (P08581 whole entry, the tested form may be a part): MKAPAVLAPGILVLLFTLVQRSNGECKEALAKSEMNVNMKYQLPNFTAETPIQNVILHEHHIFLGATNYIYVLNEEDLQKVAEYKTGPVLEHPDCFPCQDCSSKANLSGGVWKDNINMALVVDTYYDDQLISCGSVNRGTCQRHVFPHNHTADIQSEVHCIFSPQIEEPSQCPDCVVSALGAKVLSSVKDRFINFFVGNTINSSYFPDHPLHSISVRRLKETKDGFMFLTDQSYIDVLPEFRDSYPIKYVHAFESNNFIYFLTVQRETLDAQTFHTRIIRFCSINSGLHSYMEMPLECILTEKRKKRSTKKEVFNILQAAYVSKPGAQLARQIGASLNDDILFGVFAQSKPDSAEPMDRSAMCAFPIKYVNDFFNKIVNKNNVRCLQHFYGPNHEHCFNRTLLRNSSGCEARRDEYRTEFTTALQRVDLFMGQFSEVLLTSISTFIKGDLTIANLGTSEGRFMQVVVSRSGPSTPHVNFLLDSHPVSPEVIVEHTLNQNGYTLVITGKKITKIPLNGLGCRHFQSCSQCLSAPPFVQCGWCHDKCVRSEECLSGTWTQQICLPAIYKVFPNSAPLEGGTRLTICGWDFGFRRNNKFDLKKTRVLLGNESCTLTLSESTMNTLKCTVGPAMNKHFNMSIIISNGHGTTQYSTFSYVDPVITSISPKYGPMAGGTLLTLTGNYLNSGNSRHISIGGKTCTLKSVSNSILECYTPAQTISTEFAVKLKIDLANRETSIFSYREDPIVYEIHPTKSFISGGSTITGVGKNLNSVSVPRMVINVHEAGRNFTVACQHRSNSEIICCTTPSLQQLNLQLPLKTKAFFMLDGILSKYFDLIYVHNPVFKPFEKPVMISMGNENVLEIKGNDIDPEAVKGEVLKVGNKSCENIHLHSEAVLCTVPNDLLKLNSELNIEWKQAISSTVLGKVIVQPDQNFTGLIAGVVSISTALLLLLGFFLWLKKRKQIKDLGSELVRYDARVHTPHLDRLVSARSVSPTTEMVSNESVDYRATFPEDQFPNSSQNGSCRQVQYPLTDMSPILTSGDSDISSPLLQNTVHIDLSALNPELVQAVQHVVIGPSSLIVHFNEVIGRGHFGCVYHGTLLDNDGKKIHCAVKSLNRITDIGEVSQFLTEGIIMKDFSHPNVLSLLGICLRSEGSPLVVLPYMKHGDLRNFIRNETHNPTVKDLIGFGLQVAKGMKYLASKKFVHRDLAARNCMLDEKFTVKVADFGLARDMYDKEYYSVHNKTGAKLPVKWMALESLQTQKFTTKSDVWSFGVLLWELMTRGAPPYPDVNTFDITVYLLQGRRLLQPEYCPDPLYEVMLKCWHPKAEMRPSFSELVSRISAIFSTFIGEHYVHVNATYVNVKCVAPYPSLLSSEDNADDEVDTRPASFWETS
# Sequence of Ephrin type-B receptor 6 (Homo sapiens) (O15197 whole entry, the tested form may be a part): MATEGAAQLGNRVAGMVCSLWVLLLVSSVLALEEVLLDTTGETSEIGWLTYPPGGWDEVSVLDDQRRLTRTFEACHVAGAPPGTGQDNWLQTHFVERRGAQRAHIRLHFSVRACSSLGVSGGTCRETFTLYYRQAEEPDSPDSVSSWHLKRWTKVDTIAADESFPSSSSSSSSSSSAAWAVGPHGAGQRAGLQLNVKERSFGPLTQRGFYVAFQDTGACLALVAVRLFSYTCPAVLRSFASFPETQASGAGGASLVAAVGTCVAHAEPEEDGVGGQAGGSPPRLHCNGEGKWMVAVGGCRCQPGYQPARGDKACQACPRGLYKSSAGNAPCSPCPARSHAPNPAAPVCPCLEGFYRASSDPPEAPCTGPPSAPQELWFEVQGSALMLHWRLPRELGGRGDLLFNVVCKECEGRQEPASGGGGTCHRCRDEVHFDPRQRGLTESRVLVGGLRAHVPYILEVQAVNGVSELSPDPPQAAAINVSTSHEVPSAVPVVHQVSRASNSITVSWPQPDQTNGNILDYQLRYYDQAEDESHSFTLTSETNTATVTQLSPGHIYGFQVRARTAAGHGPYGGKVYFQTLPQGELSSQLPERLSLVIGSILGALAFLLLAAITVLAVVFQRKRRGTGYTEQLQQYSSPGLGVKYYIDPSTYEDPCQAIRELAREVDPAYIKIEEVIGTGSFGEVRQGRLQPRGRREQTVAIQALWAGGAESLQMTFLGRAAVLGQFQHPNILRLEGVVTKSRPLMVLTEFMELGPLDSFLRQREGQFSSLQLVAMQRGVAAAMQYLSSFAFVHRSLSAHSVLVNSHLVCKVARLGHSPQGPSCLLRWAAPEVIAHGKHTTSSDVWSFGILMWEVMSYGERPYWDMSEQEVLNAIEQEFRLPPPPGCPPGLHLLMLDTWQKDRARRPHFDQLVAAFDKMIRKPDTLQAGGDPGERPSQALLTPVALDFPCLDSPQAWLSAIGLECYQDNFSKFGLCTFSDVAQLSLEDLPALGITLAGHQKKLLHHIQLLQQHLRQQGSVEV
# Sequence of Platelet-derived growth factor receptor alpha (P16234 whole entry, the tested form may be a part): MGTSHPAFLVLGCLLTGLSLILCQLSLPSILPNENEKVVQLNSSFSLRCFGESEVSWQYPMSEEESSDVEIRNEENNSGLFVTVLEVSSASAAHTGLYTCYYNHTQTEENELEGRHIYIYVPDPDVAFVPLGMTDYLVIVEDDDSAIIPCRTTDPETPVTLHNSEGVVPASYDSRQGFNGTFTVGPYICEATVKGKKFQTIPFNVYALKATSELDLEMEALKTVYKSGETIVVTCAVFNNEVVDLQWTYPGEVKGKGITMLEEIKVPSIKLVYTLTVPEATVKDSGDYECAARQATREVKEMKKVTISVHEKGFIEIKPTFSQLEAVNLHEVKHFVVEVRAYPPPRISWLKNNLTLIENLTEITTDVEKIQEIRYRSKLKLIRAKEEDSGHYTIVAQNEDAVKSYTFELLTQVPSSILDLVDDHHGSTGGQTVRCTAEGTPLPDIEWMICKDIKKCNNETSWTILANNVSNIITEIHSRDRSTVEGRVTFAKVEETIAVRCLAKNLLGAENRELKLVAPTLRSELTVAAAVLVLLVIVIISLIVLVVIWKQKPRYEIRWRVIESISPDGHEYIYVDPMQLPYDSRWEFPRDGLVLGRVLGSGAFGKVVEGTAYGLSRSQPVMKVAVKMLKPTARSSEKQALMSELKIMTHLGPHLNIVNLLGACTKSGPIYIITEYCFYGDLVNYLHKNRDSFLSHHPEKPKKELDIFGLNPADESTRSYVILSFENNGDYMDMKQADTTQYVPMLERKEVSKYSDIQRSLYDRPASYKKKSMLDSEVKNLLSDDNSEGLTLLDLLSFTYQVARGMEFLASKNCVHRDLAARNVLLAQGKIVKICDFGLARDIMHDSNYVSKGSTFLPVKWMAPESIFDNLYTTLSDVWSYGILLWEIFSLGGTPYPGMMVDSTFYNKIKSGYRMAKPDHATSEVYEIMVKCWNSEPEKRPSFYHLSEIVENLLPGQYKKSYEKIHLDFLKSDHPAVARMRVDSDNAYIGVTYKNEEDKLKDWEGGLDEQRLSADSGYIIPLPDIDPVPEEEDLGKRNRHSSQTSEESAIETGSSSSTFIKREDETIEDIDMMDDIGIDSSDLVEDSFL
# Sequence of Tyrosine-protein kinase Fyn (Homo sapiens) (P06241 2-537 limits assumed): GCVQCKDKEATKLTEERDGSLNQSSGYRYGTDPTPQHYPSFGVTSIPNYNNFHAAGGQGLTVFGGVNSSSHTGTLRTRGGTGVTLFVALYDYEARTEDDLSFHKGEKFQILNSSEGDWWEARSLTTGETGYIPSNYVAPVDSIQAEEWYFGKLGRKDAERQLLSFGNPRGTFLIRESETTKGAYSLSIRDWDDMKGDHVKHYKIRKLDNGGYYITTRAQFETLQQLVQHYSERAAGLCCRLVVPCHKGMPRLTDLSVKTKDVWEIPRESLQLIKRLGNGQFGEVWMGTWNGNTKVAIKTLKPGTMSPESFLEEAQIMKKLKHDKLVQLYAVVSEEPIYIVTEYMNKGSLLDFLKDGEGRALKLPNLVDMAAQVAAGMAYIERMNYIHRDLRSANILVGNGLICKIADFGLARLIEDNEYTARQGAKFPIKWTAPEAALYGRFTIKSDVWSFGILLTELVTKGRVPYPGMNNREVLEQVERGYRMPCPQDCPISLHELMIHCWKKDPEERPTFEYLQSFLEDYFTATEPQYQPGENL
# Sequence of Serine/threonine-protein kinase N2 (Homo sapiens) (Q16513 whole entry, looked up, the tested form may be a part): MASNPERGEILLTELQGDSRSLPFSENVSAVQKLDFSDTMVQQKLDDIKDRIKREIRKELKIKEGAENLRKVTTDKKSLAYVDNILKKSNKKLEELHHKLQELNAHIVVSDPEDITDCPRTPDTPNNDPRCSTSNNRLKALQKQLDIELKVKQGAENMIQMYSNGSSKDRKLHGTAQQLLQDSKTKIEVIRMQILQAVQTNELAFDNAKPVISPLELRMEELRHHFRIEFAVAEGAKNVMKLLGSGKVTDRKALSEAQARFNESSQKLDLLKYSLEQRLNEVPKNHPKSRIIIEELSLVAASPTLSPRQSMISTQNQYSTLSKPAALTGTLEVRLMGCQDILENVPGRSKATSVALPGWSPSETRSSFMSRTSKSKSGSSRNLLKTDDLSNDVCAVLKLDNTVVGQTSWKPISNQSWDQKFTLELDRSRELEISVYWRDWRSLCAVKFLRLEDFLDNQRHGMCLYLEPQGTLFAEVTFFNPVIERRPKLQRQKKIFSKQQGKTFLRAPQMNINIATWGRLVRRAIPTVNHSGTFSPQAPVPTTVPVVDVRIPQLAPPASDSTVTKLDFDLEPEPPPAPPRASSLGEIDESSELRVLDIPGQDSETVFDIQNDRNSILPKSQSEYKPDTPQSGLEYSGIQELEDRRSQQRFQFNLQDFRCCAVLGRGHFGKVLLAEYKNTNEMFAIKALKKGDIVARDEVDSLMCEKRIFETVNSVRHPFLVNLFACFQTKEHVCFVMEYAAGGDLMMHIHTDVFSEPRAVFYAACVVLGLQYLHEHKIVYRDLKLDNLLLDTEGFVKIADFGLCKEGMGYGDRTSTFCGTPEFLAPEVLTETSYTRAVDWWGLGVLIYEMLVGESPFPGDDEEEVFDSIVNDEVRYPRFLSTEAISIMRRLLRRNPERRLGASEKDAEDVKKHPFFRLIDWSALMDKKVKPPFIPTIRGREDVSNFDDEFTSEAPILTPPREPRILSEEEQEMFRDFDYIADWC
smiles,measurement,setting,value
Cc1ccc(NC(=O)c2ccc(CN(CCN(C)C)C(=O)c3cccnc3)cc2)cc1Nc1nccc(-c2cccnc2)n1,Activity,[1],80%
same,Activity,[2],95%
same,Activity,[3],96%
same,Activity,[4],90%
same,Activity,[5],100%
same,Activity,[6],98%
same,Activity,[7],99%
same,Activity,[8],100%
same,Activity,EOL1,Active
same,Activity,[9],100%
same,CL/F,[10],1450 mL/min/kg
same,Activity,[11],90%
same,Activity,[12],92%
same,Activity,[13],100%
same,Activity,[14],96%
same,Activity,[15],96%
same,Activity,NCI-H1703,Dose-dependent effect
same,Activity,[16],84%
same,Activity,[17],85%
same,Activity,[18],92%
same,inhibition,[19],Active
same,Activity,[20],93%
